Measured values from different studies.
Each line is one published result; the experiments were not run side by side.
Matrix: plasma

CC[C@@H]([C@H](C)O)n1ncn(-c2ccc(N3CCN(c4ccc(OC[C@@H]5CO[C@@](Cn6cncn6)(c6ccc(F)cc6F)C5)cc4)CC3)cc2)c1=O
MRT(0-t) (Sprague-Dawley rat; oral, 40 mg/kg): 10.3 h

CCOc1c([C@H](C)n2nc(C)c3c(N)ncnc32)cc(Cl)c(F)c1[C@@H]1CNC(=O)C1
MRT(0-t) (male Sprague-Dawley rat; oral, 2 mg/kg, single dose): 7.67 h

C[C@H]1[C@@H](O)O[C@@H]2O[C@@]3(C)CC[C@H]4[C@H](C)CC[C@@H]1[C@@]24OO3
MRT(0-t) (male Sprague-Dawley rat; oral, 10 mg/kg): 1.56 h

C=CC(=O)N1CCC([C@@H]2CCNc3c(C(N)=O)c(-c4ccc(Oc5ccccc5)cc4)nn32)CC1
MRT(0-inf) (Sprague-Dawley rat; oral, 16 mg/kg): 3.93 h

Nc1ccn([C@@H]2O[C@H](CO)[C@@H](O)C2(F)F)c(=O)n1
MRT(0-inf) (male Sprague-Dawley rat; intravenous, 5 mg/kg): 0.13 h

C[C@H]1Oc2cc(cnc2N)-c2c(nn(C)c2C#N)CN(C)C(=O)c2ccc(F)cc21
MRT(0-t) (male Sprague-Dawley rat; oral, 5 mg/kg, single dose): 6.6 h

Cn1c(=O)c2[nH]cnc2n(C)c1=O
MRT(0-inf) (male Sprague-Dawley rat; intravenous, 11.25 mg/kg): 6.51 h

COc1cc(-c2cc(C(C)=O)n3ccccc23)c(OC)cc1Cn1ccnc1
MRT(0-t) (male Sprague-Dawley rat; intravenous, 5 mg/kg): 1.14 h

COc1nc(-c2cccc(-c3ccccc3)c2C)ccc1CNCCNC(=O)CCCCCCCCCCC(=O)N1CCN(CCNC(=O)c2cc3c(=O)n4cccc(C)c4nc3n(CCc3cccs3)c2=N)CC1
MRT(0-inf) (male Sprague-Dawley rat; intravenous, 2 mg/kg): 5.1 h

C[C@@]12C[C@@]3(O)O[C@@H](O1)[C@]1(COC(=O)c4ccccc4)[C@H]3C[C@@]12O[C@@H]1O[C@H](CO)[C@@H](O)[C@H](O)[C@H]1O
MRT(0-inf) (male Sprague-Dawley rat; oral, 80 mg/kg): 10.9 h

COc1ccc(N(Cc2csc(-c3ccccc3)n2)C(=O)CCCCCC(=O)NO)cc1
MRT (female Sprague-Dawley rat; oral, 30 mg/kg): 3.18 h

O=C1CCC(N2Cc3cc(C4CCN(Cc5ccccc5)CC4)ccc3C2=O)C(=O)N1 (stereo not drawn)
MRT(0-t) (male Sprague-Dawley rat; oral, 3 mg/kg): 3 h
